What was measured:
Caco-2 [1] = assay: Ratio of permeability from basolateral to apical side over apical to basolateral side of human Caco-2 cell membrane at 10 uM; assay type: ADME, cell-based; conditions: caco-2, 10 µM
Summary of the method: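 Caco-2 monolayers seeded at 1x10^5 cells/cm2, grown 21-25 days, TEER >600 Ohm/cm2. Compound at 10 µM in HBSS pH 7.4 added to apical or basal donor side; 2 h at 37°C with shaking. Both sides sampled, quantified by LC/MS/MS.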

MRP2 = assay: Permeability across dog MDCK cells expressing MRP2; assay type: ADME, cell-based, Canis lupus familiaris; conditions: read-out: permeability
Caco-2 [2] = assay: Ratio of permeability from basolateral to apical side over apical to basolateral side of human Caco-2 cell membrane at 10 uM in presence of MRP2 inhibitor MK571; conditions: caco-2, 10 µM

Ratio (Caco-2 [1]) | Papp (MRP2) [×10⁻⁶ cm/s] | Ratio (Caco-2 [2]) | Compound
1.35 | 3 | – | NC(=O)Nc1cn(-c2ccc(-c3ccc(O)cc3)c(F)c2)nc1C(N)=O
26.02 | 3 | 2.53 | Cc1cc(O)ccc1-c1ccc(-n2cc(NC(N)=O)c(C(N)=O)n2)cc1C
